Measured values taken from ChEMBL document CHEMBL1129588, “Development of potent thrombin receptor antagonist peptides” (J Med Chem, 1996).
Non-standard residues stand in square brackets, D forms with d. Residues, ends and D or L forms follow the SMILES beside them. *: point of attachment. Phe(4-guanidino) = N=C(N)Nc1ccc(C[C@H](N)C(=O)O)cc1; Phe(4-F) = N[C@@H](Cc1ccc(F)cc1)C(=O)O; Thiophene3carbonyl = O=C(c1ccsc1)*; Tic = O=C(O)[C@@H]1Cc2ccccc2CN1; Thz = O=C(O)[C@@H]1CSCN1; X1 = O=C(c1ccoc1)*

Columns and labels:
[1] = biological target: T1, Proteinase-activated receptor 1 (Homo sapiens, UniProt P25116); experiment: Concentration of compound required to inhibit agonist ([…], at 3 uM) induced platelet aggregation by 50%; PA=not experimentally achieved; format: functional
T1 sequence (P25116 whole entry): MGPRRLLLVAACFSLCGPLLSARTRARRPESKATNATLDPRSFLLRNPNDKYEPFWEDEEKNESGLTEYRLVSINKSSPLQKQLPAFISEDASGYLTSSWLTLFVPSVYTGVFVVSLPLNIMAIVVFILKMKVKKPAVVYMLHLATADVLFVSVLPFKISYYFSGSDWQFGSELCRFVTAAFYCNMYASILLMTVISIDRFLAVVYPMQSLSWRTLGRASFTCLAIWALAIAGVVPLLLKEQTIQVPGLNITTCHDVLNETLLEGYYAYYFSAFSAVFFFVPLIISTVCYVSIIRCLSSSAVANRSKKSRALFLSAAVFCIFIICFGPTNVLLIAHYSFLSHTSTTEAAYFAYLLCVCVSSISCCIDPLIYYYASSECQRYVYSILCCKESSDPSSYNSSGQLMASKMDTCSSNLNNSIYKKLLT
Procedure, shortened: (§1)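 Gel-filtered human platelets in a microtiter turbidity aggregation assay, preincubated with test peptide and then stimulated with SFLLRNP-NH₂ at 3 μM. […] N is the number of determinations.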

[2] = biological target: T1, Proteinase-activated receptor 1
[3] = Concentration to stimulate human platelet aggregation; format: functional
Procedure, shortened: (§2)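 Peptides were added alone to gel-filtered human platelets, and aggregation was read by microtiter turbidity. EC₅₀ is the concentration stimulating 50% of maximum aggregation. N is the number of determinations. A peptide is called a partial agonist where maximum aggregation was not reached experimentally.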

[4] = biological target: T1, Proteinase-activated receptor 1; experiment: Effective concentration of compound for stimulation of 50% maximum platelet aggregation; PA=not experimentally achieved; format: functional; procedure, shortened: as §2
[5] = biological target: T1, Proteinase-activated receptor 1; experiment: Concentration of compound required to inhibit agonist ([…], at 3 uM) induced platelet aggregation by 50%;PA=not experimentally achieved; format: functional; procedure, shortened: as §1

IC50 [2] [nM]	EC50 [3] [nM]	SMILES	also measured
24	–	C/C=C/C=C/CC(=O)N(C(C)=O)[C@@H](Cc1ccc(F)cc1)C(=O)N[C@@H](Cc1ccc(NC(=N)N)cc1)C(=O)N[C@@H](CC(C)C)C(=O)N[C@@H](CCCN=C(N)N)C(N)=O	IC50 [1]: Not Active
–	100	CC(C)C[C@H](NC(=O)[C@H](Cc1ccc(F)cc1)NC(=O)[C@H](Cc1ccc(F)cc1)NC(=O)[C@@H](N)CO)C(=O)N[C@@H](CCCN=C(N)N)C(N)=O (H-S[Phe(4-F)][Phe(4-F)]LR-NH2)	–
–	40	CC(C)C[C@H](NC(=O)[C@H](Cc1ccc(NC(=N)N)cc1)NC(=O)[C@H](Cc1ccc(F)cc1)NC(=O)[C@@H](N)CO)C(=O)N[C@@H](CCCN=C(N)N)C(N)=O (H-S[Phe(4-F)][Phe(4-guanidino)]LR-NH2)	–
–	470	CC(C)C[C@H](NC(=O)[C@@H]1Cc2ccccc2CN1C(=O)[C@H](Cc1ccc(F)cc1)NC(=O)[C@@H](N)CO)C(=O)N[C@@H](CCCN=C(N)N)C(N)=O (H-S[Phe(4-F)][Tic]LR-NH2)	–
–	46000	CC(C)C[C@H](NC(=O)[C@H](CC(C)C)NC(=O)[C@H](Cc1ccccc1)NC(=O)[C@@H]1CSCN1)C(=O)N[C@@H](CCCN=C(N)N)C(N)=O (H-[Thz]FLLR-NH2)	–
24	–	CC(C)C[C@H](NC(=O)[C@H](Cc1ccc(NC(=N)N)cc1)NC(=O)[C@H](Cc1ccc(F)cc1)NC(=O)c1ccsc1)C(=O)N[C@@H](CCCN=C(N)N)C(N)=O (Thiophene3carbonyl-[Phe(4-F)][Phe(4-guanidino)]LR-NH2)	EC50 [4]: Not Active
29	–	CC(C)C[C@H](NC(=O)[C@H](Cc1ccc(NC(=N)N)cc1)NC(=O)[C@H](Cc1ccc(F)cc1)NC(=O)c1ccoc1)C(=O)N[C@@H](CCCN=C(N)N)C(N)=O (X1-[Phe(4-F)][Phe(4-guanidino)]LR-NH2)	EC50 [5]: Not Active
